This note sets out measurements from ChEMBL document CHEMBL1136814, “Design of a new peptidomimetic agonist for the melanocortin receptors based on the solution structure of the peptide ligand, Ac-Nle-cyclo[Asp-Pro-DPhe-Arg-Trp-Lys]-NH(2)” (Bioorg Med Chem Lett, 2003).

For assay [1], the target named is Melanocortin receptor 3 (Homo sapiens, UniProt P41968). Description: Binding affinity towards human melanocortin 3 receptor (hMC3R) using [125I]NDP-alpha-MSH as radioligand. The procedure, abridged: (§1)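 Nonspecific binding taken with excess unlabeled NDP-MSH. Stopped by rapid filtration through GF/C glass-fibre filters, three ice-cold water washes, bound radioactivity by scintillation counting. IC50 from nonlinear regression of concentration curves.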

Assay [2] addresses Melanocyte-stimulating hormone receptor (Mus musculus, UniProt Q01727). Description: Binding affinity towards mouse Melanocortin 1 receptor (mMC1R) using [125I]NDP-alpha-MSH as radioligand. The procedure, abridged: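 Receptor membranes ([…]) incubated 2 h at 30 °C in assay buffer with test compound at various concentrations plus 0.2 nM 125I-NDP-α-MSH. Nonspecific binding taken with excess unlabeled NDP-MSH. Stopped by rapid filtration through GF/C glass-fibre filters, three ice-cold water washes, bound radioactivity by scintillation counting. IC50 from nonlinear regression of concentration curves.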

The target in assay [3] is T1, Melanocortin receptor 4 (Homo sapiens, UniProt P32245). Description: Binding affinity towards human melanocortin 4 receptor (hMC4R) using [125I]NDP-alpha-MSH as radioligand. Summed up:
as §1

Assay [4] deals with T1, Melanocortin receptor 4. The experiment in a line: Intracellular levels of cAMP in HEK 293 cells expressing human melanocortin 4 receptor (hMC4R). The format is cell-based, HEK293. The procedure, abridged: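 Cells seeded at 75,000/well on fibronectin and assayed about 48 h later. Medium replaced with DMEM containing IBMX, peptide added across a six-point dilution range starting at 0.1 nM, 30 min at 37 °C. Lysis stopped the reaction; cAMP quantified by chemiluminescent ELISA. EC50 reported as mean ± SEM of two determinations.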

The structures appear in SMILES notation.

Sequence of Melanocortin receptor 3 (P41968 whole entry): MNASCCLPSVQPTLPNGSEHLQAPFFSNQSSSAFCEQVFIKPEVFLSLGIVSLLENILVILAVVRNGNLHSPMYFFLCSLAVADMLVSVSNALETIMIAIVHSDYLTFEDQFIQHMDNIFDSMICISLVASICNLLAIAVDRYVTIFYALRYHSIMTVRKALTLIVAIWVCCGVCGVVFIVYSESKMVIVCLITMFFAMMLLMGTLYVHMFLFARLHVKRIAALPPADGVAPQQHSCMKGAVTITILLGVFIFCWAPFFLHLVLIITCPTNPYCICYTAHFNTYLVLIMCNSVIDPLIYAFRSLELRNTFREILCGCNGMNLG
T1 sequence (P32245 whole entry): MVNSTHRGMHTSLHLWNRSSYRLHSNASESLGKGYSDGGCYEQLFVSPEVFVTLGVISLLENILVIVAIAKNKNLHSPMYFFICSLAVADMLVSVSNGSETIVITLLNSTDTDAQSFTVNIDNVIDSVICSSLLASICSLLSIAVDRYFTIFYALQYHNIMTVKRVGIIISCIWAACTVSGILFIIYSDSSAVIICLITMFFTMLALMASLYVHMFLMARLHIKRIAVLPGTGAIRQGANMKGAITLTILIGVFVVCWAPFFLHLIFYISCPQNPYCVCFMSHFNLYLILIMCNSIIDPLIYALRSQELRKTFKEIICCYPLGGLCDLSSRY
Sequence of Melanocyte-stimulating hormone receptor (Q01727 whole entry): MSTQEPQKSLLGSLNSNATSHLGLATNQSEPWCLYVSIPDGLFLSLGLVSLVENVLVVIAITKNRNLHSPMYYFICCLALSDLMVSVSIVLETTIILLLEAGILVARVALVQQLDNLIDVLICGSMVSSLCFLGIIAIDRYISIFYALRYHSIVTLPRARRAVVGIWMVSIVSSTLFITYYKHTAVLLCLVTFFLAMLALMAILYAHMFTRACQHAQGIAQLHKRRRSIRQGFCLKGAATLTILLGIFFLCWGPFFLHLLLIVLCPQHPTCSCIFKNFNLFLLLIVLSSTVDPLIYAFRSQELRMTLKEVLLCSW

The term IC50 denotes the concentration that inhibits the measured activity by half. As to `CC(=O)N[C@@H](Cc1ccccc1)C(=O)N(CCCCN)C1CCC(N(CCc2c[nH]c3ccccc23)C(C)=O)CC1` (stereo partly drawn), the figures for the IC50 in assay [1], in assay [2] and in assay [3] were above 10 µM, 10 µM and 9.25 µM, respectively.
For `CC(=O)N(CCCCN=C(N)N)C1CCC(N(CCc2c[nH]c3ccccc23)C(C)=O)CC1` (stereo not drawn) the same measures were above 10 µM, above 10 µM and above 10 µM.
On the same counts, the results for `CC(=O)N[C@@H](Cc1ccccc1)C(=O)N(CCCCN=C(N)N)C1CCC(N(C)C(C)=O)CC1` (stereo partly drawn) are above 10 µM, 9 µM and above 10 µM.
In assay [3], `CC(=O)N[C@H](Cc1ccccc1)C(=O)N(CCCCNC(=N)N)C1CCC(N(CCc2c[nH]c3ccccc23)C(C)=O)CC1` (stereo in doubt; 11) had an IC50 of 0.5 µM.
As a reminder, the EC50 is the midpoint of the concentration-response curve. A lower EC50 goes with higher potency in that assay. For the compound `CC(=O)N[C@H](Cc1ccccc1)C(=O)N(CCCCNC(=N)N)C1CCC(N(CCc2c[nH]c3ccccc23)C(C)=O)CC1` (stereo in doubt; cis), the EC50 in assay [4] was determined as 0.004 µM. Also, the values for the IC50 in assay [1], in assay [2] and in assay [3] were 0.28 µM, 0.051 µM and 0.0077 µM, respectively.
Compound `CC(=O)N[C@H](Cc1ccccc1)C(=O)N(CCCCNC(=N)N)C1CCC(N(CCc2c[nH]c3ccccc23)C(C)=O)CC1` (stereo in doubt; trans) displayed an EC50 in assay [4] of 0.68 µM. For the same compound, the values for the IC50 in assay [1], in assay [2] and in assay [3] were above 10 µM, above 10 µM and 3.5 µM, respectively.
